# What was measured:
# Monkey [1] = assay: Efficiency of the chelator [(net iron excretion ) / (total iron binding capacity of chelator)] to induce iron clearance in monkey at a peroral dose of 150 uMol/kg.; assay type: functional, Cercopithecidae
# Summary of the method: (§1)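 Capuchin (Cebus apella) monkeys were iron-loaded with 2–3 iron dextran iv infusions to about 500 mg Fe/kg, then rested at least 60 days. Chelator was given po in 40% Cremophor RH-40/water. Feces and urine were collected every 24 h, from 4 days pre-dose to 5 days post-dose, and iron was measured by flame AAS. Efficiency = (2-day post-dose iron − mean 4-day baseline) / theoretical output for a 2:1 ligand–iron complex, as a percent.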
# Rattus norvegicus [2] = assay: Efficiency of the chelator [(net iron excretion ) / (total iron binding capacity of chelator)] to induce iron clearance in rat at a peroral dose of 150 umol/kg.; assay type: functional
# Summary of the method: (§2)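 Male Sprague–Dawley rats (~400 g) had bile-duct cannulation under ip pentobarbital. Chelator in 40% Cremophor RH-40/water was given at 150 µmol/kg, po or sc. Bile was collected at 3-h intervals for 24 h and urine every 24 h; iron was measured in both. Net iron = treated minus control excretion, divided by the theoretical 2:1 ligand–iron binding capacity, as a percent.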
# Rattus norvegicus [3] = assay: Chronic toxicity in 5 rats administered by gavage at a dose of 384 [uMol/kg/day] X 10 days, measured as number of deaths. Activity value is 0/5 (All histopathologies normal; well tolerated for 10-day test period); assay type: organism-based; details: in vivo, po, 240 h
# [4] = Octanol-water apparent distribution coefficient measured in TRIS buffer at a pH 7.4.; assay type: physicochemical
# Summary of the method: (§3)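 Shake-flask octanol/50 mM TRIS buffer pH 7.4 at 24 °C, with 3–5 min mixing and 1–24 h settling. Phase concentrations were read by UV spectrometry. Values are distribution coefficients uncorrected for partial ionization of the acids.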
# [5] = log P value measured in TRIS buffer at a pH 7.4.; assay type: physicochemical; summary of the method: as §3
# Monkey [6] = assay: Efficiency of the chelator [(net iron excretion ) / (total iron binding capacity of chelator)] to induce iron clearance in monkey at a peroral dose of 300 uMol/kg.; assay type: functional, Cercopithecidae; summary of the method: as §1
# Rattus norvegicus [7] = assay: Chronic toxicity in 5 rats administered by gavage at a dose of 384 [uMol/kg/day] X 10 days, measured as number of deaths. Activity value is 5/5; assay type: organism-based; details: in vivo, po, 240 h
# Rattus norvegicus [8] = assay: Efficiency of the chelator [(net iron excretion ) / (total iron binding capacity of chelator)] to induce iron clearance in rat at a subcutaneous dose of 150 uMol/kg.; assay type: functional; summary of the method: as §2
# Rattus norvegicus [9] = assay: Efficiency of the chelator [(net iron excretion ) / (total iron binding capacity of chelator)] to induce iron clearance in rat at a peroral dose of 150 uMol/kg.; assay type: functional; summary of the method: as §2
# Rattus norvegicus [10] = assay: Chronic toxicity in 5 rats administered by gavage at a dose of 384 [uMol/kg/day] X 10 days, measured as number of deaths. Activity value is 5/5.; assay type: organism-based; details: in vivo, po, 240 h
# Monkey [11] = assay: Efficiency of the chelator [(net iron excretion ) / (total iron binding capacity of chelator)] to induce iron clearance in monkey at a peroral dose of 75 umol/kg.
# Rattus norvegicus [12] = assay: Chronic toxicity in rats administered by gavage at a dose of 384 [uMol/kg/day] X 10 days, measured as number of deaths. Activity value is 0/5 (All histopathologies normal; well tolerated for 10-day test period); assay type: organism-based; details: in vivo, po, 240 h
structure (smiles),measurement,setting,value
O=C(O)[C@H]1CSC(c2ncccc2O)=N1,Efficiency,Monkey [1],4.8%
same,Efficiency,Rattus norvegicus [2],2.4%
same,No. of deaths,Rattus norvegicus [3],well tolerated for 10-day test period
same,K app,[4],0.013
same,logD,[5],-1.87
same,Efficiency,Monkey [6],8%
C[C@]1(C(=O)O)CSC(c2ncccc2O)=N1 [DESFERRITHIOCIN],Efficiency,Monkey [1],16.1%
same,Efficiency,Rattus norvegicus [2],5.5%
same,No. of deaths,Rattus norvegicus [7],Number of deaths 5/5
same,K app,[4],0.017
same,logD,[5],-1.77
COc1cccc(C2=N[C@@H](C(=O)O)CS2)c1O,Efficiency,Rattus norvegicus [2],0.9%
same,Efficiency,Rattus norvegicus [8],0.5%
Cc1ccc(O)c(C2=NC(C(=O)O)CC2)c1.Cl (centres undefined),Efficiency,Rattus norvegicus [2],<0.5%
same,Efficiency,Rattus norvegicus [8],<0.5%
O=C(O)[C@H]1CSC(c2cccc(O)c2O)=N1,Efficiency,Rattus norvegicus [9],<0.5%
same,Efficiency,Rattus norvegicus [8],<0.5%
O=C(O)C[C@H]1CSC(c2ccccc2O)=N1,Efficiency,Rattus norvegicus [2],<0.5%
O=C(O)[C@H]1CSC(c2ccccc2O)=N1,Efficiency,Rattus norvegicus [2],1.4%
same,K app,[4],0.12
same,logD,[5],-0.93
same,No. of deaths,Rattus norvegicus [10],Number of deaths 5/5
same,Efficiency,Monkey [6],12.4%
O=C(O)c1ccc(C2=N[C@@H](C(=O)O)CS2)c(O)c1,Efficiency,Rattus norvegicus [2],<0.5%
same,Efficiency,Rattus norvegicus [8],<0.5%
O=C(O)CC[C@H]1CSC(c2ccccc2O)=N1,Efficiency,Rattus norvegicus [2],<0.5%
O=C(O)C1CN=C(c2ccccc2O)N1 (centres undefined),Efficiency,Rattus norvegicus [2],<0.5%
same,Efficiency,Rattus norvegicus [8],<0.5%
O=C(O)[C@H]1CSC(Cc2ccccc2O)=N1,Efficiency,Rattus norvegicus [2],<0.5%
same,Efficiency,Rattus norvegicus [8],<0.5%
O=C(O)[C@H]1CSC(c2nc3ccccc3cc2O)=N1,Efficiency,Monkey [1],3.5%
same,Efficiency,Rattus norvegicus [2],5.9%
O=C(O)[C@@H]1CSC(c2nc3ccccc3cc2O)=N1,Efficiency,Monkey [11],<0.5%
same,Efficiency,Rattus norvegicus [2],12.3%
O=C(O)[C@H]1CSC(c2ccc(O)cc2O)=N1,Efficiency,Monkey [1],4.2%
same,K app,[4],0.063
same,No. of deaths,Rattus norvegicus [12],well tolerated for 10-day test period
same,logD,[5],-1.2
same,Efficiency,Rattus norvegicus [9],2.4%
